Screens: PubChem BioAssay, The Scripps Research Institute Molecular Screening Center
Compounds with a hit are over-represented: about 4.6% of the library has one in this group of screens.
OX1R antag-1: human HCRTR1 antagonism. hit rate 0.43% among 330,000. CHO/OX1R cells, Fluo-8 calcium fluorescence, orexin A. O43613. inhibition, % at 5 µM;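 active = inhibition above its plate's threshold, mean inhibition of all tested compounds on the plate plus 3 SD, cut at about 37% in these data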
Target sequence (O43613 whole entry, looked up): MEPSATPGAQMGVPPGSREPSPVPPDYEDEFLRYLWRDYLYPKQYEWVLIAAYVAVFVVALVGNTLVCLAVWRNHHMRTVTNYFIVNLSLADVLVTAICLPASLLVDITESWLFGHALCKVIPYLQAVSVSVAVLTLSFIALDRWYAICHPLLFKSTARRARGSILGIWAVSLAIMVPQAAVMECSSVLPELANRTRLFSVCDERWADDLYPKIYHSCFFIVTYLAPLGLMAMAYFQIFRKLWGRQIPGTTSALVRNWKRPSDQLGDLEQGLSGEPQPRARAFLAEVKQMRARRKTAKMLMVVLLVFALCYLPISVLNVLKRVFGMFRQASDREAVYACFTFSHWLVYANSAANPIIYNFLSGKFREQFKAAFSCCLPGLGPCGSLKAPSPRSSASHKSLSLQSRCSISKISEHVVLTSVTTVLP
CHO parental Ca: signal in parental CHO cells, OX1R antagonist counter-screen. parental CHO-K1, ATP-induced calcium, Fluo-8 fluorescence. hit rate 0.63% among 330,000. inhibition, % at 5.6 µM;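 active = inhibition above that plate's mean sample inhibition plus 3 SD, cut at about 26% in these data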
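Test system: untransfected parental CHO cell line. Compound: one dose, 5.6 µM nominal. Detection: intracellular calcium via Fluo-8 no-wash fluorescent dye. Measure: % inhibition. Benchmarks: ATP-challenged DMSO wells low, unchallenged DMSO wells high.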
TAAR1 ag: agonists of human TAAR1. hit rate 0.99% among 360,000. activation, % at 3 µM. CHO RD-HGA16 TAAR1, Fluo-8 calcium fluorescence; vehicle wells 0%, saturating PEA agonist 100%. Q96RJ0;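 active = activation above the mean activation of all test compounds in the run plus 3 SD, cut at about 38% in these data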
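System: CHO-derived RD-HGA16 cells with stable Gα16 and human TAAR1. Times: 17-24 h plating, Fluo-8 75 min 37 °C, 30 min RT. Measured by: calcium-sensitive Fluo-8 signal, excitation 470-495, emission 515-575 nm. Read-out basis: % activation relative to PEA EC100 response. Control set: DMSO and PEA EC100. Repeats: no replicates (n 1).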
TAAR1 antag: antagonists of human TAAR1. Q96RJ0. CHO RD-HGA16 TAAR1, Fluo-8 calcium fluorescence, antagonist. inhibition, % at 3 µM. hit rate 1.5% among 360,000;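 active = inhibition above a per-plate cutoff, the mean inhibition of test compounds on that plate plus 3 SD, cut at about 49% in these data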
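System: CHO RD-HGA16 cells bearing hTAAR1. Reagent: EC80 β-phenethylamine stimulus. Schedule: seeding 17-24 h prior, 75-min 37 °C, 30-min RT dye loading. Signal: Fluo-8 intracellular calcium dye fluorescence, real-time kinetic reads. Read-out: % inhibition from peak post-agonist over basal fluorescence ratio. Benchmarks: vehicle wells and EC80 agonist wells. Replicates: n of 1.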
GPR7 antagonist: human neuropeptides B/W receptor 1 antagonism; GPR7-expressing cells, fluorescence antagonist assay; inhibition, % at 4.4 µM; hit rate 1.1% among 290,000; AID 1861; in the data active = inhibition above about 16%, passing the limit was not always enough;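 note: cells stimulated with the agonist NPW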
Target sequence (P48145 whole entry, looked up): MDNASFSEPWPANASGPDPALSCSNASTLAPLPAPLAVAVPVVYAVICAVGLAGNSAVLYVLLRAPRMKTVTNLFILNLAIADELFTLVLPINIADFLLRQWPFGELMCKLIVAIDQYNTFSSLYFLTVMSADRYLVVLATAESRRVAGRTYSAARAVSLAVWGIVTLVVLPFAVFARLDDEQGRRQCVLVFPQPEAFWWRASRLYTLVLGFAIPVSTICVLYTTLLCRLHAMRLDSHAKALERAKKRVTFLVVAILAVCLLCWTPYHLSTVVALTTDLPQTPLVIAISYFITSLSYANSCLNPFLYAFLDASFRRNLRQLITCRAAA
OX1R antag-2: OX1R (human) antagonism; OX1R-expressing cells, FRET antagonist read-out; inhibition, % at 6.6 µM; hit rate 1.8% among 330,000; AID 485270; in the data active = inhibition mostly above about 38%, no sharp cut-off; inactive = mostly below about 40%
Each line names hits and unclear results; the compound was inactive in the other large screens.

COc1ccc(-c2cc(C(=O)N3CCN(c4ncccn4)CC3)c3ccccc3n2)cc1OC	TAAR1 antag 57.3 (no result: GPR7 antagonist)
Cc1ccc(NC(=O)Nc2ccc(F)c(Cl)c2)cc1	CHO parental Ca 69, GPR7 antagonist 29
c1ccc(CCNc2ncnc3ccccc23)cc1	CHO parental Ca 31.8
CN(Cc1c(F)cccc1Cl)C(=O)C1CC(=O)N(CCc2ccccc2)C1 (stereo unspecified)	none
Cc1ccnc(NS(=O)(=O)c2cccc3nsnc23)c1	OX1R antag-2 127.0
COc1ccccc1C(=O)OCC#CCSc1nnc(-c2cccc3ccccc23)o1	OX1R antag-2 49 (no result: GPR7 antagonist)
Cc1nc2ccccc2c2c1C(=O)NC2=O	OX1R antag-2 38.6 (no result: TAAR1 ag, TAAR1 antag)
CN1CCN(C(=O)c2cc([N+](=O)[O-])cc([N+](=O)[O-])c2)CC1	OX1R antag-2 63
CNC(=O)c1ccc(NC(=O)Nc2ccccc2)cc1	TAAR1 ag 40
CCN(CC(=O)NCc1ccc(F)cc1)CC(O)COCc1cccc(OC)c1 (stereo unspecified)	none
Cc1ccc(Nc2nnc(SCC(=O)c3ccc(O)cc3O)s2)cc1	none
Cc1ccc(C2=CSC3=NCCN23)cc1	none (no result: GPR7 antagonist)
CCOc1cc(/C=C2\SC(=S)N(Nc3ccccc3)C2=O)ccc1O	TAAR1 ag 51.4, TAAR1 antag 60.0
O=C(O)c1ccc2c(c1)S(=O)(=O)c1cc(Cl)ccc1C2=O	OX1R antag-2 32 (no result: GPR7 antagonist)
CCn1c(CSCc2ccc(Cl)cc2)nnc1SCC(=O)Nc1cccc(C(=O)O)c1	none
CCCCOC(=O)Cn1c(=O)n(CC(=O)OCCCC)c2ccccc21	none
CCOC(=O)CN1C(=O)S/C(=C/c2ccc(C)o2)C1=O	none
COC(=O)C(NC=O)C(O)(Cc1ccccc1)C(F)(F)F (stereo unspecified)	none
O=C1CC(N2CCN(c3nc4ccccc4s3)CC2)C(=O)N1Cc1cccs1 (stereo unspecified)	GPR7 antagonist 20.0
Nc1nc(Sc2ccc([N+](=O)[O-])cc2[N+](=O)[O-])n[nH]1	OX1R antag-2 41.7
Oc1ccc(N=Nc2ccc3c(c2)OCCO3)c2ncccc12	OX1R antag-1 51, CHO parental Ca 51, TAAR1 antag 79
COC(=O)N/N=C/c1ccc([N+](=O)[O-])o1	OX1R antag-2 56
CC(=O)c1cccc(NC(=O)Nc2nc(C)cc(C)n2)c1	OX1R antag-2 58.7
COc1ccc(-c2ccc(C(=O)Nc3ccc(NC(C)=O)cc3)c3occc23)c(C)c1	TAAR1 antag 51 (no result: OX1R antag-1, CHO parental Ca, GPR7 antagonist, OX1R antag-2)
CN1CCN(c2ccc([N+](=O)[O-])cc2/C=N/NC(=O)c2cccc([N+](=O)[O-])c2)CC1	OX1R antag-2 65.6
Clc1ccc(C2=CC(c3ccco3)n3ncnc3N2)cc1 (stereo unspecified)	TAAR1 ag 107.1
O=C(Nc1ccc2c(c1)CCC2)C1CCN(c2c3c(nc4ncnn24)CCC3)CC1	none
CCOc1ccc(-n2c(=S)sc3c(=O)[nH]c(SCC(=O)C(C)(C)C)nc32)cc1	OX1R antag-2 48
C=CCNC(=O)/C=C/c1c(F)cccc1Cl	none
COc1cc(C(=O)OCC(=O)c2c[nH]c3ccccc23)ccc1OCC(=O)N1CCOCC1	none
S=c1[nH]nc(Cc2c[nH]c3ccccc23)o1	none
COc1ccc(CC(N)c2csc(Nc3cc(NCCCO)ncn3)n2)cc1 (stereo unspecified)	none (no result: OX1R antag-1, CHO parental Ca, GPR7 antagonist, OX1R antag-2)
Cc1cc(C(=O)NCC(=O)Nc2c(C)cccc2C)c(C)o1	none
CC(C)(C)c1ccc(S(=O)(=O)Nc2ccc(Cc3ccncc3)cc2)cc1	TAAR1 ag 46
CN(C)CCCN(C(=O)c1ccc(C(=O)c2ccccc2)cc1)c1nc2ccc(F)cc2s1	none
COc1ccc(OC)c(NC(=O)c2cc(-c3cc(Cl)ccc3O)n[nH]2)c1	OX1R antag-1 97, CHO parental Ca 35, OX1R antag-2 101
CN(c1ccc(C(=O)NCCc2ccccc2)cc1)S(C)(=O)=O	TAAR1 ag 40
COc1cc(/C=C2/C(=O)N(C)C(=S)N2C)ccc1OCc1cccc(F)c1	none
O=C(NCc1ccccc1)N1CCN(c2ccc(F)cc2)CC1	none
COc1ccc(C2=C(Nc3ccc(C)cc3)c3ccccc3C2=O)cc1	none
CC1=C/C(=N\OS(=O)(=O)c2ccccc2)C(C)=CC1=O	OX1R antag-1 93, CHO parental Ca 82, GPR7 antagonist 73, OX1R antag-2 102 (no result: TAAR1 ag, TAAR1 antag)
O=c1nccc(N/N=C/c2ccccc2O)[nH]1	TAAR1 ag 38 (no result: OX1R antag-1, CHO parental Ca, OX1R antag-2)
Nc1nc(CSC(=S)N2CCOCC2)nc(Nc2ccccc2)n1	OX1R antag-2 69.2
COc1ccc(C)cc1NC(=O)c1nn(-c2ccccc2)cc1OC	OX1R antag-2 48
C=CC[C@@H](CC(=O)N[C@@H](CO)Cc1ccccc1)C(=O)N[C@H](COC(=O)[C@H](CC=C)CC(=O)OC(C)(C)C)Cc1c[nH]c2ccccc12	TAAR1 antag 51.9 (no result: GPR7 antagonist)
CN1CCN(CC(=O)Nc2nc(-c3ccccc3)cs2)CC1	none
Cc1ccc(NC(=O)N2CCc3ccccc3C2)cc1C	none (no result: OX1R antag-1, CHO parental Ca, OX1R antag-2)
COc1ccc(Cl)c2sc(NC(=O)C3=COCCO3)nc12	none (no result: GPR7 antagonist)
CCOC(=O)c1ccc(NC(=O)c2nc[nH]c2C(=O)N(C)Cc2ccccc2)cc1	OX1R antag-2 57 (no result: GPR7 antagonist)
COc1ccc(C(=O)C=Cc2cccs2)c(O)c1	none (no result: OX1R antag-1, CHO parental Ca, GPR7 antagonist, OX1R antag-2)
Cc1cccc(NS(=O)(=O)c2nnc(NC(=O)c3cccc(C)c3)s2)c1	OX1R antag-2 63
CNC(=O)c1[nH]cnc1C(=O)N[C@@H](C)C(=O)OCc1ccccc1	none (no result: GPR7 antagonist)
Cc1ccc([N+](=O)[O-])cc1NC(=O)c1ccc(C(C)(C)C)cc1	TAAR1 antag 53.5
COc1ccc(N(CC(=O)Nc2ccc(S(=O)(=O)N3CCOCC3)cc2)S(=O)(=O)c2ccc(F)cc2)cc1	TAAR1 antag 51
COc1ccc(/C=C/c2cccc[n+]2C)c(O)c1	none
C#CC[N+](C)(C)CCCCCCCCCC	none
